Assays:
[1] = system: rat hepatocytes; assay: Hepatocyte stability; assay type: in vitro ADME
[2] = Rat pharmacokinetics; assay type: in vivo; settings: for clearance: rat, plasma, iv, 1 mg/kg; for rat PK profile (in words): rat PK studies
[3] = Mouse Blood-Brain Barrier; assay type: in vivo; settings: 10 mg/kg ip, mice
Procedure, shortened: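 Male C57BL/6J mice (8 weeks) were habituated and handled before dosing. Test compound was suspended in 0.1% Tween80, 0.1% silicone antifoam and 1% methylcellulose in water, then given once ip at 10 mg/kg (10 mL/kg). At 5, 15 or 60 min, mice under isoflurane gave cardiac blood (Li-heparin) and were PBS-perfused. Plasma was spun 2000 rpm, 4°C, 15 min. Brain was homogenised in 4x (w/v) PBS pH 7.4 for total levels.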

[4] = cited from earlier work
[5] = target: P-glycoprotein (Homo sapiens, UniProt P08183); assay: P-gp efflux ratio in P-glycoprotein expressing MDCK cells; assay type: in vitro ADME
P-glycoprotein, sequence (P08183 whole entry): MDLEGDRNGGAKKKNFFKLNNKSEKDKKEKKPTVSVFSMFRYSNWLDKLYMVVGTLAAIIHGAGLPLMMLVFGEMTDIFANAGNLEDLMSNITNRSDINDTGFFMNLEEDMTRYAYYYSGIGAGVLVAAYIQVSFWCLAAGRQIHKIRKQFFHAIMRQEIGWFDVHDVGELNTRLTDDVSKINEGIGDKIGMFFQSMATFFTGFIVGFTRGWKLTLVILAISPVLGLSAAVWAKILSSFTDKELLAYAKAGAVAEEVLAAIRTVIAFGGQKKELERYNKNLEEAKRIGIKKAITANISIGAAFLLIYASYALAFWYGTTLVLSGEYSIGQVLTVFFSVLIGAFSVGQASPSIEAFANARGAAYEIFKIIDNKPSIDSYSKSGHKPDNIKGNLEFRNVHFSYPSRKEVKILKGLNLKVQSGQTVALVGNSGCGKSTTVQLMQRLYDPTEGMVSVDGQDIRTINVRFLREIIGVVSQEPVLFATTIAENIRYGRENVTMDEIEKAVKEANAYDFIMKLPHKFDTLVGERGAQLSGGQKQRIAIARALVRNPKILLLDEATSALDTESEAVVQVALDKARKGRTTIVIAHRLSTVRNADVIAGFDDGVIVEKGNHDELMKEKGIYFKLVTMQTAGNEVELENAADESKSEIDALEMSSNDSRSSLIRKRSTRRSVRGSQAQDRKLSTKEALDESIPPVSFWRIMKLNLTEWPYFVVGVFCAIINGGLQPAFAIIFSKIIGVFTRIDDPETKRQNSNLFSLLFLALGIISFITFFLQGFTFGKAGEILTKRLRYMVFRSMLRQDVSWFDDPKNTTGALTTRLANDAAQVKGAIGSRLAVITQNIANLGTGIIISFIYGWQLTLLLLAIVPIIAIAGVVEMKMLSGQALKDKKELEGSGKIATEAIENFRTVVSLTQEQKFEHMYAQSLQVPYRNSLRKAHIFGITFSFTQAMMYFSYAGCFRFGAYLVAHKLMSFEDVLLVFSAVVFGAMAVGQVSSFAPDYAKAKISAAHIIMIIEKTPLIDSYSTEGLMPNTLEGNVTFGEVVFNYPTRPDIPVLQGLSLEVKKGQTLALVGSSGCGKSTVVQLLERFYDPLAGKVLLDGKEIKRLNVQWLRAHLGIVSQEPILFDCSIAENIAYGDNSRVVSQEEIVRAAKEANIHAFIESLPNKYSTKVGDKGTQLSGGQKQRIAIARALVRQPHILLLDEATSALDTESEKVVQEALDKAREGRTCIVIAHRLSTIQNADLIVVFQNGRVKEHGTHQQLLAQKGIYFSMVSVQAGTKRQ

[6] = Rat biomarker assay: inhibitor concentrations in plasma, brain and CSF; assay type: in vivo; settings: for concentration at 4 h: male, Sprague Dawley, CSF, oral, 10 mg/kg, Free CSF, 4 hours after 10mg/kg oral dose, corrected for non-specific binding to CSF
[7] = Non-specific binding to CSF by equilibrium dialysis; assay type: in vitro ADME; settings: pooled rat CSF, 2 μM testing concentration
[8] = target: T1, Human MB-COMT (Homo sapiens, UniProt P21964); assay: MTase Glo Methyltransferase assay, MB-COMT; assay type: biochemical
T1 sequence (P21964 1-271): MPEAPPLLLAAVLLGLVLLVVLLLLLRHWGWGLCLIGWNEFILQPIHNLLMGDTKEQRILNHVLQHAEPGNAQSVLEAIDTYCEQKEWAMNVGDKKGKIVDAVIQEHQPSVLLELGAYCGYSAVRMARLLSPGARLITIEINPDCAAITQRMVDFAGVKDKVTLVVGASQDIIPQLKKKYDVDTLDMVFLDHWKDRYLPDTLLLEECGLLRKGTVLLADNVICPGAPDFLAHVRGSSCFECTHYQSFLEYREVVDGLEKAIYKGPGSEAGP

[9] = system: dopamine metabolites HVA and DOPAC in rat CSF (COMT); assay: Rat biomarker assay: HVA and DOPAC in CSF; assay type: in vivo; settings: 4 hours after 10 mpk oral
[10] = target: P-gp (Homo sapiens, UniProt P08183); assay: Transporter susceptibility and inhibitory activity, P-gp; assay type: in vitro ADME; settings: data not shown
P-gp, sequence (P08183 whole entry): as the sequence (P08183 whole entry) above

[11] = target: T2, BCRP (Homo sapiens, UniProt Q9UNQ0); assay: Transporter susceptibility and inhibitory activity, BCRP; assay type: in vitro ADME; settings: data not shown
T2 sequence (Q9UNQ0 1-655): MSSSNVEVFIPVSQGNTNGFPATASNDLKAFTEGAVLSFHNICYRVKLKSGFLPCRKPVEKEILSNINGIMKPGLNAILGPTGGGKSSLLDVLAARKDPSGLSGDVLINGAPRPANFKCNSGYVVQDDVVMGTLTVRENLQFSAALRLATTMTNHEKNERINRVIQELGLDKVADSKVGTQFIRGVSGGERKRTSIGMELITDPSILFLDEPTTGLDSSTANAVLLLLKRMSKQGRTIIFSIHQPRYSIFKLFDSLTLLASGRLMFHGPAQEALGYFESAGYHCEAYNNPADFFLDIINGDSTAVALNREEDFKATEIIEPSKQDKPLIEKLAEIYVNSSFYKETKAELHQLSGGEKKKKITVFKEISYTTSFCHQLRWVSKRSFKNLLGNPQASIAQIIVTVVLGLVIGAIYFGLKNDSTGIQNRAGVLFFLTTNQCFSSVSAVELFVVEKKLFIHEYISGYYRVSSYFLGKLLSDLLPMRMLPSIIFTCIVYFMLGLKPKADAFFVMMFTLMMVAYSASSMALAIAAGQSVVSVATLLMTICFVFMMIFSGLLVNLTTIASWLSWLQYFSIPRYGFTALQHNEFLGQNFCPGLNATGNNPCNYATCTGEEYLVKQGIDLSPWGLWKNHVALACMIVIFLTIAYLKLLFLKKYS

[12] = target: MRP2 (Homo sapiens, UniProt Q92887); assay: Transporter susceptibility and inhibitory activity, MRP2; assay type: in vitro ADME; settings: data not shown
MRP2, sequence (Q92887 whole entry, species assumed): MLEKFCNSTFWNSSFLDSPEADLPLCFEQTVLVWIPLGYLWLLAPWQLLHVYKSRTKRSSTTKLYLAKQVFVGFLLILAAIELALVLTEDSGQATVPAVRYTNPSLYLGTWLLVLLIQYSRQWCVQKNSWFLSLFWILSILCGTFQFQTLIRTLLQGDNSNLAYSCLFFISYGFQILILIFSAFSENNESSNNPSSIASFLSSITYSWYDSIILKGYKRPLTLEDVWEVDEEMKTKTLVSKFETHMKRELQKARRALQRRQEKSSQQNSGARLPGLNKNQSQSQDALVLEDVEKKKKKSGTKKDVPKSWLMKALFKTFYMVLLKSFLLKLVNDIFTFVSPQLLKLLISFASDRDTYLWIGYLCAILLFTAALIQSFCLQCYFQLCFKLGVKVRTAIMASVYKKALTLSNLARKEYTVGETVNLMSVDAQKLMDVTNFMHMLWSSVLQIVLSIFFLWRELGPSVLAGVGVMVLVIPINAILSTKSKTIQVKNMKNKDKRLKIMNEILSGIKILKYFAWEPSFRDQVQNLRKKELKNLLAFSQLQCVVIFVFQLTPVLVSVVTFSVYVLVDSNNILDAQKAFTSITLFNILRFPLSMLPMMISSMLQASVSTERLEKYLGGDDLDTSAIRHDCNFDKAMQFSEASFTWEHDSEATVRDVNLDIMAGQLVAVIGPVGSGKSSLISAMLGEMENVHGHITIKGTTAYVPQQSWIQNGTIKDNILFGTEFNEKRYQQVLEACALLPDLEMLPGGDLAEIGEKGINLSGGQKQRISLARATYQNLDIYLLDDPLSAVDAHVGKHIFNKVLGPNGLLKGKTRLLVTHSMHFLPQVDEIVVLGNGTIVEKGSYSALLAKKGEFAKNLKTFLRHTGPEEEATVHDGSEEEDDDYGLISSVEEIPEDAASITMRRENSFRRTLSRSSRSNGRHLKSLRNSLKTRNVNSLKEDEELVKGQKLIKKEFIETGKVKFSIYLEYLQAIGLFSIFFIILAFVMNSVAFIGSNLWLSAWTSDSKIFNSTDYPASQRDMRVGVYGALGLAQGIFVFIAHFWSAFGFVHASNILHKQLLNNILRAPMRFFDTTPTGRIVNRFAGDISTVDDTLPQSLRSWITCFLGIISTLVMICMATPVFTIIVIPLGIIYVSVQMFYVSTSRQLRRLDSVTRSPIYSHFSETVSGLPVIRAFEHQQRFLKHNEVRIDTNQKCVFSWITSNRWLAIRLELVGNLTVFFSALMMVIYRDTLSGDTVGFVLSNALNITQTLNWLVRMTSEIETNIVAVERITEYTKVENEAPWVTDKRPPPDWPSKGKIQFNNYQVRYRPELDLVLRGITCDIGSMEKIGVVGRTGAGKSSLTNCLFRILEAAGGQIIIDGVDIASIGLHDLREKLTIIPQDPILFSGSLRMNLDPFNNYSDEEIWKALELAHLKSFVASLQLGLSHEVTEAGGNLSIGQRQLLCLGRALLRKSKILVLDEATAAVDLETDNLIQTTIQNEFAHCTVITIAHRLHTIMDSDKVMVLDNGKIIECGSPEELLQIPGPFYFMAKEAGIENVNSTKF

[13] = cited from earlier work; remark: listed apart in the source

SMILES: O=S(=O)(c1ccc(O)c2ncccc12)N1CCC(c2ccc(F)cc2)C1 (centres unmarked) [Compound 13, 5-((3-(4-Fluorophenyl)pyrrolidin-1-yl)sulfonyl)quinoline-8-ol]
- metabolic stability / clearance in rat hepatocytes (in words) [1]: Poor metabolic stability

SMILES: Cc1ccc(S(=O)(=O)c2cc(F)c(O)c3ncccc23)cc1 [Compound 21, 7-Fluoro-5-tosylquinolin-8-ol]
- Hepatocyte Stability (Rat) [1]: 36 μL/min/10^6 cells
- clearance [2]: 27 mL/min/kg

SMILES: O=S(=O)(c1cc(Cl)c(O)c2ncccc12)N1CCCC1 [Compound 29, 7-Chloro-5-(pyrrolidin-1-ylsulfonyl)quinolin-8-ol]
- Hepatocyte Stability (Rat) [1]: 14 μL/min/10^6 cells
- rat PK profile (in words) [2]: very low clearance and long half-life
- clearance [2]: 1 mL/min/kg

SMILES: CCS(=O)(=O)c1ccc(O)c2ncccc12 [Compound 15, 5-(Ethylsulfonyl)quinoline-8-ol]
- Hepatocyte Stability (Rat) [1]: 39 μL/min/10^6 cells
- metabolic stability / clearance in rat hepatocytes (in words) [1]: high hepatocyte clearance
- overall exposure in mouse (in words) [3]: low overall exposure

SMILES: O=S(=O)(c1ccc(C(F)(F)F)cc1)c1ccc(O)c2ncccc12 [Compound 17, 5-((4-(Trifluoromethyl)phenyl)sulfonyl)quinolin-8-ol]
- Hepatocyte Stability (Rat) [1]: 46 μL/min/10^6 cells
- metabolic stability / clearance in rat hepatocytes (in words) [1]: high hepatocyte clearance

SMILES: Cc1c(Cl)c(C)[n+]([O-])c(Cl)c1-c1noc(-c2cc(O)c(O)c([N+](=O)[O-])c2)n1 [Compound 3, opicapone]
- brain penetration (in words) [4]: negligible brain penetration

SMILES: O=S(=O)(c1ccc(O)c2ncccc12)N1CCCC1 [Compound 12, 5-(Pyrrolidin-1-ylsulfonyl)quinoline-8-ol]
- Hepatocyte Stability (Rat) [1]: 177 μL/min/10^6 cells
- metabolic stability / clearance in rat hepatocytes (in words) [1]: Poor metabolic stability

SMILES: O=S(=O)(c1ccc(F)cc1)c1cc(F)c(O)c2ncccc12 [Compound 20, 7-Fluoro-5-((4-fluorophenyl)sulfonyl)quinolin-8-ol]
- Hepatocyte Stability (Rat) [1]: 15 μL/min/10^6 cells
- clearance [2]: 12 mL/min/kg
- P-gp substrate (in words) [5]: not substrates for the transporter
- concentration at 4 h [6]: 59 nM
- Non-specific binding to CSF (bound) [7]: 51–57%

SMILES: Oc1cccc2cccnc12 [Compound 4, 8-hydroxyquinoline, reference compound]
- MB-COMT inhibition / potency (in words) [8]: abolished MB-COMT inhibition

SMILES: CCN(CC)C(=O)/C(C#N)=C/c1cc(O)c(O)c([N+](=O)[O-])c1 [Compound 2, entacapone]
- brain penetration (in words) [4]: negligible brain penetration

SMILES: Cc1cc(S(=O)(=O)N2CCCC2)c2cccnc2c1O [Compound 30, 7-Methyl-5-(pyrrolidin-1-ylsulfonyl)quinolin-8-ol]
- MB-COMT inhibition / potency (in words) [8]: tolerated
- Hepatocyte Stability (Rat) [1]: 103 μL/min/10^6 cells
- metabolic stability / clearance in rat hepatocytes (in words) [1]: no impact on clearance

SMILES: COc1ccc(S(=O)(=O)N2CCCC2)c2cccnc12 [Compound 14, 8-Methoxy-5-(pyrrolidin-1-yulsulfonyl)quinoline]
- MB-COMT inhibition / potency (in words) [8]: no appreciable inhibition of MB-COMT

SMILES: Cc1ccc(S(=O)(=O)c2cc(Br)c(O)c3ncccc23)cc1 [Compound 23, 7-Bromo-5-tosylquinolin-8-ol]
- MB-COMT inhibition / potency (in words) [8]: reduced MB-COMT potency

SMILES: O=S(=O)(c1cc(Cl)c(O)c2ncccc12)C1CCCC1 [Compound 26, 7-Chloro-5-(cyclopentylsulfonyl)quinolin-8-ol]
- Hepatocyte Stability (Rat) [1]: 18 μL/min/10^6 cells
- rat PK profile (in words) [2]: very low clearance and long half-life

SMILES: O=S(=O)(c1ccc(O)c2ncccc12)N1CCCC1Cc1ccccc1 (centres unmarked) [Compound 16, 5-((2-Benzylpyrrolidin-1-yl)sulfonyl)quinoline-8-ol]
- Hepatocyte Stability (Rat) [1]: 228 μL/min/10^6 cells
- metabolic stability / clearance in rat hepatocytes (in words) [1]: high hepatocyte clearance
- overall exposure in mouse (in words) [3]: low overall exposure

SMILES: O=S(=O)(c1cc(F)c(O)c2ncccc12)C1CCCC1 [Compound 25, 5-(Cyclopentylsulfonyl)-7-fluoroquinolin-8-ol]
- Hepatocyte Stability (Rat) [1]: 19 μL/min/10^6 cells
- rat PK profile (in words) [2]: good pharmacokinetics
- clearance [2]: 0.62 mL/min/kg
- concentration at 4 h [6]: 139 nM
- HVA decrease, significance versus vehicle (in words) [9]: statistically significant difference
- Non-specific binding to CSF (bound) [7]: 51–57%

SMILES: O=S(=O)(c1cc(F)c(O)c2ncccc12)N1CCCC1 [Compound 28, 7-Fluoro-5-(pyrrolidin-1-ylsulfonyl)quinolin-8-ol]
- Hepatocyte Stability (Rat) [1]: 21 μL/min/10^6 cells
- rat PK profile (in words) [2]: good pharmacokinetics
- clearance [2]: 11 mL/min/kg
- concentration at 4 h [6]: 77 nM
- HVA decrease, significance versus vehicle (in words) [9]: statistically significant difference
- Non-specific binding to CSF (bound) [7]: 51–57%
- substrate or inhibitor of P-gp (in words) [10]: not found to be a substrate or an inhibitor
- substrate or inhibitor of BCRP (in words) [11]: not found to be a substrate or an inhibitor
- substrate or inhibitor of MRP2 (in words) [12]: not found to be a substrate or an inhibitor

SMILES: Cc1ccc(C(=O)c2cc(O)c(O)c([N+](=O)[O-])c2)cc1 [Compound 1, tolcapone, reference compound]
- CSF ([6]; 4 hours after 15mpk ip): BLQ
- Free Brain ([6]; 4 hours after 15mpk ip): BLQ
- brain penetration (in words) [4]: low but measurable levels in the brain
- hepatic toxicity (in words) [13]: associated with hepatic toxicity

SMILES: O=S(=O)(c1ccc(C(F)(F)F)cc1)c1cc(F)c(O)c2ncccc12 [Compound 18, 7-Fluoro-5-((4-(trifluoromethyl)phenyl)sulfonyl)quinolin-8-ol]
- Hepatocyte Stability (Rat) [1]: 12 μL/min/10^6 cells
- clearance [2]: 13 mL/min/kg

SMILES: O=S(=O)(c1ccc(O)c2ncccc12)C1CCCC1 [Compound 11, 5-(Cyclopentylsulfonyl)quinoline-8-ol]
- clearance [2]: 26 mL/min/kg

SMILES: O=S(=O)(c1ccc(F)cc1)c1cc(Cl)c(O)c2ncccc12 [Compound 19, 7-Chloro-5-((4-fluorophenyl)sulfonyl)quinolin-8-ol]
- Hepatocyte Stability (Rat) [1]: 4 μL/min/10^6 cells
- rat PK profile (in words) [2]: very low clearance and long half-life
- clearance [2]: 0.31 mL/min/kg

SMILES: Cc1ccc(S(=O)(=O)c2cc(Cl)c(O)c3ncccc23)cc1 [Compound 22, 7-Chloro-5-tosylquinolin-8-ol]
- Hepatocyte Stability (Rat) [1]: 78 μL/min/10^6 cells
- clearance [2]: 25 mL/min/kg
- P-gp substrate (in words) [5]: not substrates for the transporter

Source: paper PMC6398604 (Journal of medicinal chemistry, 2018)
